Where two headings read alike, the source gives them in different places.
Experiments:
[1] = system: auricular draining lymph nodes (dLNs); assay: Draining lymph node phenotyping by flow cytometry after 28-day dermal exposure; type: in vivo, B6C3F1 mice; settings: 0.5%, 28 days
Summary of the method: (§1)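 Female B6C3F1 mice (5/group) received 25 μl/ear daily to the dorsal ears in acetone. About 24 h after the last dose, tissues went into RPMI: both auricular dLNs, half spleen and one ear pinna. Single-cell suspensions were acquired on an LSR II, with populations gated per supplemental strategy and FMO gating controls. Results are mean ± SE, n=5, by one-way ANOVA.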

ear pinna [2] = assay: Skin; type: in vivo, B6C3F1 mice; settings: 0.5%, dermal, 28 days
Summary of the method: as §1

spleen = assay: Spleen phenotyping by flow cytometry after 28-day dermal exposure; type: in vivo, B6C3F1 mice; settings: 0.5%, 28 days
Summary of the method: as §1

liver = assay: Liver histopathology after 28-day dermal exposure; type: in vivo, B6C3F1 mice; settings: 0.5%, 28 days
Summary of the method: (§2)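 Female B6C3F1 mice (5/group) received 25 μl/ear on the dorsal ear surfaces daily, with acetone as vehicle. Tissues were formalin-fixed about 24 h after the last dose: liver remainder, half spleen, right kidney and half ear pinna. Sections were paraffin-embedded, cut at 5 μm and stained with H&E. A veterinary pathologist read them per STP guideline and graded 1 (minimal) to 5 (severe) by extent.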

kidney, spleen = assay: Kidney and spleen histopathology after 28-day dermal exposure; type: in vivo, B6C3F1 mice; settings: 0.5%, 28 days
Summary of the method: as §2

[3] = PFAS concentration in serum; type: in vivo, B6C3F1 mice; settings: 0.5%, dermal, 28 days
Summary of the method: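 Serum came by cardiac puncture about 24 h after the final daily ear dose (25 μl/ear, acetone vehicle; female B6C3F1 mice). Samples underwent solid-phase extraction and LC/MS/MS. Short-chain analytes were quantified as linear isomer only; the legacy comparator was quantified as linear plus branched. Data are mean ± SE of 4–5 mice, one-way ANOVA with Dunnett's vs vehicle.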

[4] = PFAS concentration in pooled urine; type: in vivo, B6C3F1 mice; settings: B6C3F1, mouse, urine, topical, 0.5 % w/v
Summary of the method: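 Urine was caught in a weigh boat as it was excreted during CO2 euthanasia, about 24 h after the final daily ear dose (25 μl/ear, acetone vehicle; female B6C3F1 mice). The 5 mice per group were pooled, with variable volume. Samples underwent solid-phase extraction and LC/MS/MS, as linear isomer for short-chain analytes and linear plus branched for the comparator. Each group gave a single value without statistics.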

B6C3F1 mice [5] = assay: Organ weights and body weight after 28-day dermal exposure; type: in vivo; settings: 0.5%, 28 days
B6C3F1 mice [6] = assay: Serum chemistries after 28-day dermal exposure; type: in vivo; settings: 28 days
Summary of the method: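 Female B6C3F1 mice received daily dorsal ear application (25 μl/ear, acetone vehicle). About 24 h after the last dose, blood was taken by cardiac puncture. Serum was separated by centrifugation and stored at −20 °C. ALKP, BUN, glucose and cholesterol were read on a Catalyst DX analyzer. Data are mean ± SE of 4–5 mice, ANOVA with Dunnett's; ALKP was also tested by linear regression (p < 0.05).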

liver (caudate) = assay: Liver gene expression; type: in vivo, B6C3F1 mice; settings: 0.5%, dermal, 28 days
Summary of the method: (§3)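 Dosing was daily topical to both dorsal ears (25 μl/ear, acetone vehicle) in female B6C3F1 mice. Liver caudate lobe or half ear pinna was stored in RNAlater and homogenized in RLT buffer. RNA was isolated on RNeasy columns with DNase, and 1–2 μg was reverse-transcribed. TaqMan real-time PCR was read as 2−ΔΔCT vs vehicle, normalized to β-actin. Statistics: ANOVA/Dunnett's, or Kruskal-Wallis/Dunn's for unequal variance.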

ear pinna [7] = assay: Skin; type: in vivo, B6C3F1 mice; settings: 0.5%, dermal, 28 days; remark: listed apart in the source
Summary of the method: as §3

skin [8] = assay: Irritation at the site of dermal application; type: in vivo, B6C3F1 mice; settings: 0.5%, 28 days
[9] = ref ATSDR, 2021; cited from earlier work
skin [10] = settings: concentrations up to 2%; ref Shane et al., 2020; cited from earlier work
B6C3F1 mice [11] = settings: dermal exposure; Supplemental Table 8; ref Weatherly et al., 2021; cited from earlier work

In the case of O=C(O)C(F)(F)C(F)(F)C(F)(F)C(F)(F)C(F)(F)C(F)(F)C(F)(F)F [PFOA, perfluorooctanoic acid, reference compound], the “dLN B-cells” value [1] is reported as “no B-cell changes”, the “dLN CD4^+ T-cells, cell number and frequency” value [1] is reported as “decreased” and the “dLN MHCII MFI on B-cells” value [1] is reported as “decrease”. For the same compound, the “dLN eosinophil cell number” value [1] was “decrease”, the “total dLN cellularity” value [1] was “neither PFOA (Supplemental Table 3) nor PFBA (Supplemental Table 9) induced changes” and the “skin CD11b + F4/80+ DCs, frequency and cell number” value (ear pinna [2]) was “significantly decreased”. For the same compound, the “skin CD11b− F4/80 DCs, frequency and cell number” value (ear pinna [2]) was “significantly decreased”, the “skin CD11b− F/480+ DCs, frequency and cell number” value (ear pinna [2]) was “significantly decreased” and the “skin CD45^+ cells, frequency and cell number” value (ear pinna [2]) was “significantly decreased”. For the same compound, the “skin eosinophils, frequency and cell number” value (ear pinna [2]) was “significantly decreased”, the “skin total DCs, frequency and cell number” value (ear pinna [2]) was “significantly decreased” and the “spleen MFI of MHCII on B-cells” value (spleen) was “decrease”. The “spleen MFI of MHCII on DCs” value (spleen) was “decrease”, the “spleen frequency of CD4^+ T-cells” value (spleen) was “increase” and the “spleen frequency of CD8^+ T-cells” value (spleen) was “increase”. For the same compound, the “spleen frequency of CD11b + Ly6C + cells” value (spleen) was “decrease”, the “spleen frequency of CD11b + Ly6C− cells” value (spleen) was “decrease” and the “spleen frequency of CD11b + cells” value (spleen) was “decrease”. The “spleen frequency of NK cells” value (spleen) was “decrease”, the “spleen frequency of neutrophils” value (spleen) was “increase” and the “spleen number of B-cells” value (spleen) was “significant decrease”. For the same compound, the “spleen number of CD4^+ T-cells” value (spleen) was “significant decrease”, the “spleen number of CD11b + Ly6C + cells” value (spleen) was “significant decrease” and the “spleen number of CD11b + Ly6C− cells” value (spleen) was “significant decrease”. The “spleen number of CD11b + cells” value (spleen) was “significant decrease”, the “spleen number of NK cells” value (spleen) was “significant decrease” and the “spleen number of eosinophils” value (spleen) was “significant decrease”. The “spleen number of total DCs” value (spleen) was “significant decrease”, the “spleen total cell number” value (spleen) was “significant decrease” and the “liver hepatocellular hypertrophy (diffuse), marked (incidence)” value (liver) was 5/5. For the same compound, the “spleen decreased lymphocyte cellularity, mild (incidence)” value (kidney, spleen) was 2/5, the “PFAS serum concentration vs vehicle” value [3] was “significant increase” and the concentration at 24 h [4] was 260 µg/mL. The body weight (B6C3F1 mice [5]) was “significant decrease”, the “kidney weight (% body weight), increase” value (B6C3F1 mice [5]) was 8% and the “liver weight (% body weight), increase” value (B6C3F1 mice [5]) was 120%. The “spleen weight (% body weight), decrease” value (B6C3F1 mice [5]) was 41%, the “thymus weight (% body weight), decrease” value (B6C3F1 mice [5]) was 71% and the “serum ALKP, increase” value (B6C3F1 mice [6]; 0.5%) was 112%. The “serum BUN” value (B6C3F1 mice [6]; 0.5%) was “No change”, the serum cholesterol (B6C3F1 mice [6]; 0.5%) was “No change” and the “serum glucose, decrease” value (B6C3F1 mice [6]; 0.5%) was 44%. For the same compound, the “serum alanine aminotransferase (ALT)” value (B6C3F1 mice [6]; any concentration, data not shown) was “No change”, the “liver Cd36 gene expression, increase” value (liver (caudate)) was 12.2 fold and the “liver Ehhadh gene expression, increase” value (liver (caudate)) was 57.7 fold. For the same compound, the “liver Lpl gene expression, increase” value (liver (caudate)) was 13.1 fold, the “liver Pparδ gene expression” value (liver (caudate)) was “decrease” and the “liver Serpine1 gene expression, increase” value (liver (caudate)) was 10.5 fold. The “skin Flg gene expression” value (ear pinna [7]) was “increased”, the “skin Pparγ gene expression” value (ear pinna [7]) was “significant decrease” and the “skin Pparδ gene expression” value (ear pinna [7]) was “slight significant increase”. The “skin Serpine1 gene expression” value (ear pinna [7]) was “significant increase”, the “irritation at the site of application” value (skin [8]) was “no irritation” and the half-life in humans [9] was 2.1–10.1 years. For the same compound, the “signs of skin irritation” value (skin [10]) was “did not show any signs of irritation”.
For O=C(O)C(F)(F)C(F)(F)C(F)(F)F [PFBA, heptafluorobutyric acid], the serum cholesterol (B6C3F1 mice [11]) is given as “elevated cholesterol” and the serum glucose levels (B6C3F1 mice [11]) is given as “increase in glucose levels”.

Source: publication PMC9989852 (Food and chemical toxicology : an international journal …, 2022)
